In ChEMBL document CHEMBL4428062, “Human Toll-like Receptor (TLR) 8-Specific Agonistic Activity in Substituted Pyrimidine-2,4-diamines” (J Med Chem, 2016):
The source made the active and inactive calls. The rule behind the calls is not given here.

Legend:
[1] = target: T1, Toll-like receptor 7 (Homo sapiens) (UniProt Q9NYK1); assay: Agonist activity at human TLR7 expressed in HEK293 cells assessed as induction of NF-kappaB activity by secreted alkaline phosphatase reporter gene assay; type: cell-based
T1 sequence (whole entry): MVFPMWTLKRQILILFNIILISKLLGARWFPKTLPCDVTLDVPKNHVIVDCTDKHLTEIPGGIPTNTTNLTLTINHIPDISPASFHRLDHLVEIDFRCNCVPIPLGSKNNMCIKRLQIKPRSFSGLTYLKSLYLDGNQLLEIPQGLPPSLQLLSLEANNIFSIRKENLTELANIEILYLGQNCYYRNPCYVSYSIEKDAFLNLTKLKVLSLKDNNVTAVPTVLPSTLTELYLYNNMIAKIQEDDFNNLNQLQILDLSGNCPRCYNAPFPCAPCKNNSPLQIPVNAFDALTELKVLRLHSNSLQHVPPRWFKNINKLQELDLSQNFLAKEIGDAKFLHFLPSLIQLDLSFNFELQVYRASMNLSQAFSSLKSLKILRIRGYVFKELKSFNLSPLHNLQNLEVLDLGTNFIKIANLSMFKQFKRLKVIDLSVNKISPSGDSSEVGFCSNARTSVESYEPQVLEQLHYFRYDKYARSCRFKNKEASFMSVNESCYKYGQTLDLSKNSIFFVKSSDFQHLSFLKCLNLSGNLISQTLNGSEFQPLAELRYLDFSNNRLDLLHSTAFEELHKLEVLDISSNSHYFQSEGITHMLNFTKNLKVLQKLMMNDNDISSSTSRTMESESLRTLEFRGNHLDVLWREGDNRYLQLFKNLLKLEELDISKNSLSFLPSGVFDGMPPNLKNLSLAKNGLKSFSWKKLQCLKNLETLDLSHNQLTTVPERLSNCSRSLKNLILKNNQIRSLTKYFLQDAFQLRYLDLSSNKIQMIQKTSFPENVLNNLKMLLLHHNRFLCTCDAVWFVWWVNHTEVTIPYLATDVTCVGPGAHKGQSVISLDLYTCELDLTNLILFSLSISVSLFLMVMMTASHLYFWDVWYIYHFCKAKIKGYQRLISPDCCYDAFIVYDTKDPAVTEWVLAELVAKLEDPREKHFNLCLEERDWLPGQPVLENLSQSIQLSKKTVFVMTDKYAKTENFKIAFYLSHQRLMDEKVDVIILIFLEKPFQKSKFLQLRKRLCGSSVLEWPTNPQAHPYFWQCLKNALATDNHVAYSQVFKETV
Summary of the method: (§1)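 HEK293 reporter lines stably co-transfected with the respective human TLR and an NF-κB/AP-1-driven secreted alkaline phosphatase gene, kept in selection medium. About 10^5 cells/ml were incubated with graded concentrations of stimuli. Supernatant sAP was read spectrophotometrically at 620 nm using a chromogenic substrate in detection medium. EC50 was taken as the arithmetic mean of quadruplicate samples.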

[2] = target: T2, Toll-like receptor 8 (Homo sapiens) (UniProt Q9NR97); assay: Agonist activity at TLR8 in human PBMC assessed as induction of IL-8 levels after 16 hrs by immunoassay
T2 sequence (whole entry): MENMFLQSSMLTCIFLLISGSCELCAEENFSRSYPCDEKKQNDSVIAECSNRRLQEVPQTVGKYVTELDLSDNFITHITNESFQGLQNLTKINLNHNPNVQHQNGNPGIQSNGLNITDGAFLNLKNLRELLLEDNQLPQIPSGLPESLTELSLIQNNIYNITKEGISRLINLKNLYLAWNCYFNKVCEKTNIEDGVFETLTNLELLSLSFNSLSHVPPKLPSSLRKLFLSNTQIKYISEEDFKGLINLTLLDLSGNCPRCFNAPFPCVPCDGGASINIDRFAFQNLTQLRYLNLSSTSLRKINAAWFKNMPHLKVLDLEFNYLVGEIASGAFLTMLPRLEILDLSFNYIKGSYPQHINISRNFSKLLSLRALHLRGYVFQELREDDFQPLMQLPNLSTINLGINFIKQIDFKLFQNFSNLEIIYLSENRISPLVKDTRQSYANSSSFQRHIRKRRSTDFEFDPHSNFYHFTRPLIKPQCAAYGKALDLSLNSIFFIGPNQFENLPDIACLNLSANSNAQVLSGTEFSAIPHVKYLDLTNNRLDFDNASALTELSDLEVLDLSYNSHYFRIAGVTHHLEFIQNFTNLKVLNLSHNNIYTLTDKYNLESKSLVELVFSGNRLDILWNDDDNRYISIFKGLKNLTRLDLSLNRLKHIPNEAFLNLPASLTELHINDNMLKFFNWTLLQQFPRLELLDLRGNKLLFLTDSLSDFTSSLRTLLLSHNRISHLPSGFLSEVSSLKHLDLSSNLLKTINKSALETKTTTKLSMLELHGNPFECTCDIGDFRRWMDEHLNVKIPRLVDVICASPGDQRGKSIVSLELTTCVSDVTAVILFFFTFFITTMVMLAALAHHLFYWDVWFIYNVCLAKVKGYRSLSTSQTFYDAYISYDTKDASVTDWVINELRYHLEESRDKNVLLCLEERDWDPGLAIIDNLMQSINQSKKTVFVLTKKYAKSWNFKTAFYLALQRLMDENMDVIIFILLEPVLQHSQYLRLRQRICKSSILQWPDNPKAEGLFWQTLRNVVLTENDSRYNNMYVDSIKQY
Summary of the method: (§2)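 Freshly isolated human PBMC from venipuncture blood (informed consent), 10^5 cells/well, stimulated 16 h with graded concentrations of compound. Supernatants collected by centrifugation and cytokines quantified in duplicate with a multiplexed cytokine/chemokine magnetic bead array.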

[3] = target: T2, Toll-like receptor 8 (Homo sapiens); assay: Agonist activity at TLR8 in human PBMC assessed as induction of IL-6 levels after 16 hrs by immunoassay; summary of the method: as §2
[4] = target: Toll-like receptor 2 (Homo sapiens) (UniProt O60603); assay: Agonist activity at human TLR2 expressed in HEK293 cells assessed as induction of NF-kappaB activity by secreted alkaline phosphatase reporter gene assay; type: cell-based; summary of the method: as §1
[5] = target: T2, Toll-like receptor 8 (Homo sapiens); assay: Agonist activity at TLR8 in human PBMC assessed as Th1-biased stimulatory activity measured as IFNgamma release after 16 hrs by immunoassay; summary of the method: as §2
[6] = target: T2, Toll-like receptor 8 (Homo sapiens); assay: Agonist activity at TLR8 in human monocytes assessed as upregulation of CD80 after 16 hrs by flow cytometry; type: cell-based
Summary of the method: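 Heparin-anticoagulated healthy-donor whole blood added to serial compound dilutions, 37 °C for 16 h, DMSO negative control. Stained with CD14-FITC, CD40-APC, CD80-PE-Cy7 and CD86-V450 (2.5 µg each, 4 °C, dark, 60 min). Erythrocytes lysed, leukocytes fixed, washed, then flow cytometry on 200,000 gated events. Monocytes gated as CD14+, CD80 read as MFI, means of duplicates.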

[7] = target: T2, Toll-like receptor 8 (Homo sapiens); assay: Agonist activity at TLR8 in human PBMC assessed as Th1-biased stimulatory activity measured as IL-12 release after 16 hrs by immunoassay; summary of the method: as §2
[8] = target: Toll-like receptor 3 (Homo sapiens) (UniProt O15455); assay: Agonist activity at human TLR3 expressed in HEK293 cells assessed as induction of NF-kappaB activity by secreted alkaline phosphatase reporter gene assay; type: cell-based; summary of the method: as §1
[9] = target: T3, Toll-like receptor 8 (Homo sapiens, UniProt Q9NR97); assay: Agonist activity at human TLR8 expressed in HEK293 cells assessed as induction of NF-kappaB activity by secreted alkaline phosphatase reporter gene assay; type: cell-based; summary of the method: as §1
T3 sequence (Q9NR97 whole entry): T2 sequence (whole entry)

Sequence of Toll-like receptor 3 (Homo sapiens) (O15455 whole entry): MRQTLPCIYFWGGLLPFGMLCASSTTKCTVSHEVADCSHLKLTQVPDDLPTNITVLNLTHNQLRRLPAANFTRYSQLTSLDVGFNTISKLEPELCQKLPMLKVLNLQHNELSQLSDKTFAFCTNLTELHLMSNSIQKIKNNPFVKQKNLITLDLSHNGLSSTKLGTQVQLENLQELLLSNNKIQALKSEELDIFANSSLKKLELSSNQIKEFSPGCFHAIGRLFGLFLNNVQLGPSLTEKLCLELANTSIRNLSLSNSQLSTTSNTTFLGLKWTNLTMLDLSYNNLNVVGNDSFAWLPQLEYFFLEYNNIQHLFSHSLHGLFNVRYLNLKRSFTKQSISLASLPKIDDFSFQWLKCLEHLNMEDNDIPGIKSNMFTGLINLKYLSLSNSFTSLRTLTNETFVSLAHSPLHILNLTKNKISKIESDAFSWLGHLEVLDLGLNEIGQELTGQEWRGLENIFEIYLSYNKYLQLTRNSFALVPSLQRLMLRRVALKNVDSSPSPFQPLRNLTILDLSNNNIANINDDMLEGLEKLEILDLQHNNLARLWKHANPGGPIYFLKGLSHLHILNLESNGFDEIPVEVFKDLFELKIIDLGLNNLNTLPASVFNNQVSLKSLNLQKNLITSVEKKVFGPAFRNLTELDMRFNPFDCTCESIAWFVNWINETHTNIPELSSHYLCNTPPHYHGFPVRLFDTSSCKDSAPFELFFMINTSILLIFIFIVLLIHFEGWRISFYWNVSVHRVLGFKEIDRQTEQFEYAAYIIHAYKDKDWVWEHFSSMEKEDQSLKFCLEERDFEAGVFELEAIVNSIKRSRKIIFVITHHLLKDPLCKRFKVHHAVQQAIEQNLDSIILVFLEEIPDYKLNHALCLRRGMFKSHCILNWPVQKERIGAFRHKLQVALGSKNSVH
Sequence of Toll-like receptor 2 (Homo sapiens) (O60603 whole entry): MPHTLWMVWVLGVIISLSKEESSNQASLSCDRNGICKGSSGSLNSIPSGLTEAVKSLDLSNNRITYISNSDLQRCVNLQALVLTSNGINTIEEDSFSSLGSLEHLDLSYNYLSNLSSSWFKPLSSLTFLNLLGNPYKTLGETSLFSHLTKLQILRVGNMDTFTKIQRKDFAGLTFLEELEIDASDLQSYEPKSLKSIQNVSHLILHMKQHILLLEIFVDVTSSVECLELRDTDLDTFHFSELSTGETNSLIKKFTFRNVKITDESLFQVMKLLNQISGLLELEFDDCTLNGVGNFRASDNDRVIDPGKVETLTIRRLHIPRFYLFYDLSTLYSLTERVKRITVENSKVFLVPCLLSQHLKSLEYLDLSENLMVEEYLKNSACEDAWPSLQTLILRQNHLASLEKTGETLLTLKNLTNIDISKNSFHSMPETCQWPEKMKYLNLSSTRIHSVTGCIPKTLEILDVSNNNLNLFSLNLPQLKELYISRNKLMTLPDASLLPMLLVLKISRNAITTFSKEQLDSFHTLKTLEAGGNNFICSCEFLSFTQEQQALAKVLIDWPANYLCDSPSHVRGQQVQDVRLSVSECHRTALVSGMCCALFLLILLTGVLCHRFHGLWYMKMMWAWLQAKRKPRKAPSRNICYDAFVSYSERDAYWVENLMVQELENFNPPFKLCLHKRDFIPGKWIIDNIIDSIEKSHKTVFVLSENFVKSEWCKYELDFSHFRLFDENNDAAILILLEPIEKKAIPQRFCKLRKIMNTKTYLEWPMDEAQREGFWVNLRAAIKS

SMILES | Activity [1] | Activity [2] | Activity [3] | Activity [4] | Activity [5] | Activity [6] [µM] | Activity [7] | Activity [8] | EC50 [9] [µM]
CCCCNc1nc(N)nc(C)c1CCCCN | inactive | inactive | inactive | inactive | Active | 1.5 | Active | inactive | 0.3
CCCCCn1c(N)nc2c(C)cccc21 | inactive | Active | Active | inactive | – | 14 | – | inactive | 1.8
CCCCNc1cc(-c2ccccc2)nc(N)n1 | inactive | inactive | inactive | inactive | inactive | – | inactive | inactive | 6.7
CCCCNc1nc(N)nc(C)c1I | inactive | Active | Active | inactive | Active | 5 | Active | inactive | 1.64
CCCCNc1nc(N)nc(-c2ccccc2)c1CCCCN | inactive | inactive | inactive | inactive | inactive | – | inactive | inactive | –
